Test results published in ChEMBL document CHEMBL1147062, “Therapeutic anticancer efficacy of a synthetic diazonamide analog in the absence of overt toxicity” (Proc Natl Acad Sci U S A, 2007).
The source made the active and inactive calls. No cut-off for these calls is given here.

How the values were obtained:
PC-3 [1] = experiment: Antitumor activity against human PC3 cells xenografted into NCR nu/nu mouse at 7.5 mg/kg, iv dosed in qdX6 schedule relative to control; assay type: functional
Summary of the method: (§1)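 Nude mice received 10^7 PC3 cells s.c. in the left flank and were randomized at ≈250 mm3 into groups of six to seven. Dosing was i.v. daily for 6 consecutive days, in 0.2 ml cremaphor:ethanol (1:1) diluted in 5% dextrose. Tumors were measured by calipers as (length × width2)/2, and weight was tracked alongside.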

HCT-116 [2] = experiment: Antitumor activity against human HCT116 cells xenografted into NCR nu/nu mouse at 5 mg/kg, ip dosed in q2-3dX6 schedule relative to control; assay type: functional; conditions: route intraperitoneal
Summary of the method: (§2)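 NCR nu/nu mice given 7.5–10 × 10^6 tumor cells s.c. in the left flank. At ≈100–300 mm3 (5–10 days), mice were randomized into groups of 4–7. Compound was predissolved in 1:1 cremaphor:ethanol, then diluted into 5% dextrose. Dosed i.v. or i.p. in 0.2 ml on Monday, Wednesday and Friday for 2 weeks. Caliper measurements 2–3 times weekly; volume = (length × width2)/2.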

Mus musculus [3] = experiment: Toxicity in human HCT116 cells xenografted NCR nu/nu mouse assessed as decrease in neutrophil count in peripheral blood at 2 mg/kg, iv QD for 6 days relative to control; assay type: organism-based, HCT-116; design: dose 2 mg/kg, route intravenous; conditions: in vivo, 144 h
Summary of the method: (§3)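 NCR nu/nu mice received 10^7 HCT116 cells s.c. in the left flank 12 days before therapy. Dosing was i.v. qd × 6: 20 mg/kg in cremaphor:ethanol/5% dextrose, or 2 mg/kg vinblastine sulfate in 5% dextrose. Mice were weighed daily. On day 8, Gr1hi neutrophils in tail-vein blood and femoral marrow were counted by flow cytometry and compared with control by ANOVA and Dunnett's test.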

[4] = AUC in NCR nu/nu mouse plasma at 20 mg/kg, iv; assay type: ADME, organism-based; design: dose 20 mg/kg, route intravenous
Summary of the method: (§4)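 Each NCR nu/nu mouse got one i.v. bolus of 20 mg/kg in 0.2 ml of 1:1 cremaphor:ethanol (10%) diluted in 5% dextrose. At set times mice were killed by CO2 overdose and bled by cardiac puncture into sodium citrate. Plasma was spun 10 min at 8,000 × g and frozen at −80°C. LC-MS used an internal standard and a spiked blank murine plasma standard curve. Parameters came from noncompartmental analysis.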

Mus musculus [5] = experiment: Toxicity in NCR nu/nu mouse assessed as loss of body weight at 2.5 mg/kg, iv for 6 days; assay type: organism-based; design: dose 2.5 mg/kg, route intravenous; conditions: in vivo, 144 h
Summary of the method: (§5)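 Nude mice carried 10^7 PC3 cells s.c. in the left flank and were randomized into groups of six to seven when tumors reached ≈250 mm3. Mice were dosed at 20, 7.5 or 2.5 mg/kg for 6 consecutive days. Body weight was tracked against starting weight, including 2 days after the last dose.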

Mus musculus [6] = experiment: Toxicity in NCR nu/nu mouse assessed as loss of body weight at 20 mg/kg, iv for 6 days; assay type: organism-based; design: dose 20 mg/kg, route intravenous; conditions: in vivo, 144 h; summary of the method: as §5
Mus musculus [7] = experiment: Toxicity in human HCT116 cells xenografted NCR nu/nu mouse assessed as loss of body weight iv QD for 6 days; conditions: in vivo, 144 h
[8] = Clearance in NCR nu/nu mouse plasma at 20 mg/kg, iv; assay type: ADME, organism-based; design: dose 20 mg/kg, route intravenous; summary of the method: as §4
Mus musculus [9] = experiment: Toxicity in NCR nu/nu mouse neutropenia model assessed as loss of body weight at 20 mg/kg, iv QD for 6 days; assay type: organism-based; design: dose 20 mg/kg, route intravenous; conditions: in vivo, 144 h
Summary of the method: (§6)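 Non-tumor-bearing NCR nu/nu mice, four to five per group, got 20 mg/kg i.v. qd × 6 in cremaphor:ethanol/5% dextrose, or vehicle. They were weighed and observed daily and killed on day 8. Tail-vein blood and femoral marrow were lysed of erythrocytes, stained for Gr1 and analyzed by flow cytometry. Neutrophil counts were %Gr1hi × white cells per ml or per femur. Groups were compared with control by one-way ANOVA and Dunnett's test.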

Mus musculus [10] = experiment: Toxicity in human HCT116 cells xenografted NCR nu/nu mouse assessed as decrease in neutrophil count in bone marrow at 20 mg/kg, iv QD for 6 days relative to control; assay type: organism-based, HCT-116; design: dose 20 mg/kg, route intravenous; conditions: in vivo, 144 h; summary of the method: as §3
PC-3 [11] = experiment: Induction of histone H3 phosphorylation in human PC3 cells xenografted into NCR nu/nu mouse at 20 mg/kg, iv; assay type: functional, organism-based; design: dose 20 mg/kg
Summary of the method: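 nu/nu mice carried 10^7 PC3 cells s.c. in the left flank. On day 8 they got one i.v. dose of 20 mg/kg or vehicle, two mice per group. Tumors were taken 12 h later, snap-frozen and homogenized in RIPA buffer with phosphatase and protease inhibitors. 100 µg protein was Western blotted for phospho-histone H3, with actin as control.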

[12] = Drug level in NCR nu/nu mouse plasma at 20 mg/kg, iv after 24 hrs; assay type: ADME, organism-based; design: dose 20 mg/kg, route intravenous; summary of the method: as §4
Mus musculus [13] = experiment: Toxicity in NCR nu/nu mouse neutropenia model assessed as decrease in neutrophil count in bone marrow at 20 mg/kg, iv QD for 6 days relative to control; assay type: organism-based; design: dose 20 mg/kg, route intravenous; conditions: in vivo, 144 h; summary of the method: as §6
Mus musculus [14] = experiment: Toxicity in human HCT116 cells xenografted NCR nu/nu mouse assessed as loss of body weight at 20 mg/kg, iv QD for 6 days; assay type: organism-based, HCT-116; design: dose 20 mg/kg, route intravenous; conditions: in vivo, 144 h; summary of the method: as §3
HCT-116 [15] = experiment: Antitumor activity against human HCT116 cells xenografted into NCR nu/nu mouse at 5 mg/kg, iv dosed in q2-3dX6 schedule relative to control; assay type: functional; summary of the method: as §2
HCT-116 [16] = experiment: Antitumor activity against human HCT116 cells xenografted into NCR nu/nu mouse at 20 mg/kg, ip dosed in q2-3dX6 schedule relative to control; assay type: functional; conditions: route intraperitoneal; summary of the method: as §2
PC-3 [17] = experiment: Antitumor activity against human PC3 cells xenografted into NCR nu/nu mouse at 20 mg/kg, iv dosed in qdX6 schedule relative to control; assay type: functional; summary of the method: as §1
Mus musculus [18] = experiment: Toxicity in human HCT116 cells xenografted NCR nu/nu mouse assessed as decrease in neutrophil count in peripheral blood at 20 mg/kg, iv QD for 6 days relative to control; assay type: organism-based, HCT-116; design: dose 20 mg/kg, route intravenous; conditions: in vivo, 144 h; summary of the method: as §3
MDA-MB-435 [19] = experiment: Antitumor activity against human MDA-MB-435 cells xenografted into NCR nu/nu mouse at 20 mg/kg, ip dosed in q3-4dX4 schedule relative to control; assay type: functional; conditions: route intraperitoneal
Summary of the method: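 NCR nu/nu mice bearing s.c. left-flank xenografts (7.5–10 × 10^6 cells) were randomized at ≈100–300 mm3 into groups of 4–7. Dosing was i.p. in 0.2 ml, with cremaphor:ethanol (1:1) stock diluted in 5% dextrose. Body weight and caliper tumor size were recorded 2–3 times per week; volume = (length × width2)/2.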

[20] = Terminal half life in NCR nu/nu mouse plasma at 20 mg/kg, iv; assay type: ADME, organism-based; design: dose 20 mg/kg, route intravenous; summary of the method: as §4
PC-3 [21] = experiment: Antitumor activity against human PC3 cells xenografted into NCR nu/nu mouse at 2.5 mg/kg, iv dosed in qdX6 schedule relative to control; assay type: functional; summary of the method: as §1
Mus musculus [22] = experiment: Toxicity in NCR nu/nu mouse neutropenia model assessed as severe flaking of skin at 20 mg/kg, iv QD for 6 days; assay type: organism-based; design: dose 20 mg/kg, route intravenous; conditions: in vivo, 144 h; summary of the method: as §6
Mus musculus [23] = experiment: Toxicity in NCR nu/nu mouse neutropenia model assessed as decrease in neutrophil count in peripheral blood at 20 mg/kg, iv QD for 6 days relative to control; assay type: organism-based; design: dose 20 mg/kg, route intravenous; conditions: in vivo, 144 h; summary of the method: as §6
Mus musculus [24] = experiment: Volume of distribution in NCR nu/nu mouse plasma at 20 mg/kg, iv; assay type: ADME, organism-based; design: dose 20 mg/kg, route intravenous; conditions: in vivo; summary of the method: as §4
Mus musculus [25] = experiment: Toxicity in human HCT116 cells xenografted NCR nu/nu mouse assessed as decrease in neutrophil count in bone marrow at 2 mg/kg, iv QD for 6 days relative to control; assay type: organism-based, HCT-116; design: dose 2 mg/kg, route intravenous; conditions: in vivo, 144 h; summary of the method: as §3
PC-3 [26] = experiment: Antitumor activity against human PC3 cells xenografted into NCR nu/nu mouse at 20 mg/kg, iv dosed in q2-3dX6 schedule relative to control; assay type: functional; summary of the method: as §2
HCT-116 [27] = experiment: Antitumor activity against human HCT116 cells xenografted into NCR nu/nu mouse at 20 mg/kg, iv dosed in q2-3dX6 schedule relative to control; assay type: functional; summary of the method: as §2
Mus musculus [28] = experiment: Toxicity in NCR nu/nu mouse assessed as loss of body weight at 7.5 mg/kg, iv for 6 days; assay type: organism-based; design: dose 7.5 mg/kg, route intravenous; conditions: in vivo, 144 h; summary of the method: as §5
HCT-116 [29] = experiment: Antitumor activity against human HCT116 cells xenografted into NCR nu/nu mouse at 0.45 mg/kg, ip dosed in q2-3dX6 schedule relative to control; assay type: functional; conditions: route intraperitoneal
MDA-MB-435 [30] = experiment: Antitumor activity against human MDA-MB-435 cells xenografted into NCR nu/nu mouse at 0.7 mg/kg, ip dosed in q3-4dX4 schedule relative to control; assay type: functional; conditions: route intraperitoneal

| Structure (SMILES) | LCK (PC-3 [1]) | T/C (PC-3 [1]) | Activity (Mus musculus [3]) | Activity (Mus musculus [6]) | Activity (Mus musculus [7]) | Activity (Mus musculus [9]) | Activity (Mus musculus [10]) | Activity (Mus musculus [13]) | Activity (Mus musculus [14]) | LCK (PC-3 [17]) | T/C (PC-3 [17]) | Activity (Mus musculus [18]) | T/C (PC-3 [21]) | Activity (Mus musculus [22]) | Activity (Mus musculus [23]) | Activity (Mus musculus [25]) | LCK (PC-3 [26]) | T/C (PC-3 [26]) | LCK (HCT-116 [27]) | T/C (HCT-116 [27]) | also measured |
| --- | --- | --- | --- | --- | --- | --- | --- | --- | --- | --- | --- | --- | --- | --- | --- | --- | --- | --- | --- | --- | --- |
| CC(C)[C@H](O)C(=O)N[C@@H]1C(=O)N[C@@H](C(C)C)c2nc3c(o2)C24c5ccc(cc5N[C@H]2Oc2ccc1cc24)-c1cccc2[nH]cc(c12)-c1cnc-3o1 (single isomer, unassigned) | 1.6 | 3.9% | Non-toxic | <= 5% | Non-toxic | Non-toxic | Non-toxic | Non-toxic | Non-toxic | 2.4 | 2.1% | Non-toxic | 31.4% | Non-toxic | Non-toxic | Non-toxic | 3.4 | 0.3% | 1.8 | 0.2% | LCK (HCT-116 [2]): 0.4; T/C (HCT-116 [2]): 41.9%; AUC [4]: 50200 ng·h/mL; Activity (Mus musculus [5]): <= 5%; clearance [8]: 0.146 mL/min; Activity (PC-3 [11]): Active; concentration at 24 h [12]: 15 ng/mL; LCK (HCT-116 [15]): 0.5; T/C (HCT-116 [15]): 26.5%; LCK (HCT-116 [16]): 1; T/C (HCT-116 [16]): 9.3%; LCK (MDA-MB-435 [19]): 1; T/C (MDA-MB-435 [19]): 3.1%; half-life [20]: 4.96 h; Vd (Mus musculus [24]): 62.7 mL; Activity (Mus musculus [28]): <= 5% |
| CC(=O)O[C@H]1C(=O)[C@@]2(C)[C@H]([C@H](OC(=O)c3ccccc3)[C@]3(O)C[C@H](OC(=O)[C@H](O)[C@@H](NC(=O)c4ccccc4)c4ccccc4)C(C)=C1C3(C)C)[C@]1(OC(C)=O)CO[C@@H]1C[C@@H]2O [PACLITAXEL] | 1.5 | 6.1% | Toxic | > 20% | Toxic | 20% | Toxic | Toxic | Toxic | 3.8 | 0.6% | Toxic | 49.2% | Toxic | Toxic | Toxic | 3.4 | 0% | 2.7 | 0.2% | LCK (PC-3 [21]): 0.3; Activity (Mus musculus [28]): 13% |
| CC[C@]1(O)C[C@@H]2CN(CCc3c([nH]c4ccccc34)[C@@](C(=O)OC)(c3cc4c(cc3OC)N(C)[C@H]3[C@@](O)(C(=O)OC)[C@H](OC(C)=O)[C@]5(CC)C=CCN6CC[C@]43[C@@H]65)C2)C1.O=S(=O)(O)O [VINBLASTINE SULFATE] | – | – | Toxic | – | Toxic | – | Toxic | – | Toxic | – | – | Toxic | – | – | – | Toxic | – | – | – | – | LCK (HCT-116 [29]): 0.2; T/C (HCT-116 [29]): 56%; LCK (MDA-MB-435 [30]): 0.2; T/C (MDA-MB-435 [30]): 41.1% |
